The source of these data is ChEMBL document CHEMBL1128562, “1-Phenyl-3-amino-1,2,3,4-tetrahydronaphthalenes and related derivatives as ligands for the neuromodulatory sigma 3 receptor: further structure-activity relationships” (J Med Chem, 1995).

The target in assay [1] is D(1A) dopamine receptor (Rattus norvegicus) (UniProt P18901). Kind of assay: Binding affinity against Dopamine receptor D1 by using [3H]SCH-23390 as radioligand. The method in brief: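 Rat corpus striatum homogenate (30 μg protein) in 10 mM Tris with 150 mM NaCl, pH 7.4. Incubated 30 min at 30 °C with 0.3 nM [3H]SCH-23390; 300 nM cis-(Z)-flupenthixol defined nonspecific binding. Test ligand at 6–8 concentrations (0.01–10 000 nM) in triplicate, then filtration and scintillation counting. IC50 from sigmoidal fit converted to K0.5 = IC50/(1 + L/KD); assay repeated twice, ± SEM.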
Chain of D(1A) dopamine receptor (Rattus norvegicus) (P18901 whole entry): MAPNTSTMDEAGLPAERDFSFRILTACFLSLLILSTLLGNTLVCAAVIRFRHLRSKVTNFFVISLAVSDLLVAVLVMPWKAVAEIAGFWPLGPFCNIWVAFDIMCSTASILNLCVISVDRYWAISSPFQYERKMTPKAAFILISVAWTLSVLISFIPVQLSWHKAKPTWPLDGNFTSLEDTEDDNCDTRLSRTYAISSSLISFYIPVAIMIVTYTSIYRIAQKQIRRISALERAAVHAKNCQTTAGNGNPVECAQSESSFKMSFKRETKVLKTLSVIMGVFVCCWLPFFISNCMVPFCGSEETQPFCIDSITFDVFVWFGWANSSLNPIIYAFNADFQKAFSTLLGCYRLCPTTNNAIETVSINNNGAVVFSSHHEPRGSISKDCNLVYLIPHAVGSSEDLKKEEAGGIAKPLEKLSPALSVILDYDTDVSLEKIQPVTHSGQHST

For assay [2], the target named is D(2) dopamine receptor (Rattus norvegicus) (UniProt P61169). In words: Binding affinity against Dopamine receptor D2 by using [3H]- radioligand. The essentials:
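D2 competition assay on rat corpus striatum homogenate (30 μg protein) in 10 mM Tris/150 mM NaCl, pH 7.4, at 30 °C for 90 min. Radioligand was 0.065 nM [3H]emonapride (YM-09151); 250 nM (+)-butaclamol defined nonspecific binding. Six to eight test concentrations spanning 0.01–10 000 nM, in triplicate. Sigmoidal-fit IC50 converted to K0.5 via IC50/(1 + L/KD); repeated twice, ± SEM.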

Assay [3] addresses D(3) dopamine receptor (Homo sapiens) (UniProt P35462). In words: Binding affinity against Dopamine receptor D3 by using [3H]- radioligand.
Assay [4] in a line: Binding affinity against Sigma receptor type 3 by using [3H]-(-)-H2-PAT as radioligand. The conditions noted are these: Rattus norvegicus.
The target in assay [5] is D(1A) dopamine receptor (Rattus norvegicus) (UniProt P18901).
For assay [6], the target named is D(2) dopamine receptor (Rattus norvegicus) (UniProt P61169).
Chain of D(2) dopamine receptor (Rattus norvegicus) (P61169 whole entry): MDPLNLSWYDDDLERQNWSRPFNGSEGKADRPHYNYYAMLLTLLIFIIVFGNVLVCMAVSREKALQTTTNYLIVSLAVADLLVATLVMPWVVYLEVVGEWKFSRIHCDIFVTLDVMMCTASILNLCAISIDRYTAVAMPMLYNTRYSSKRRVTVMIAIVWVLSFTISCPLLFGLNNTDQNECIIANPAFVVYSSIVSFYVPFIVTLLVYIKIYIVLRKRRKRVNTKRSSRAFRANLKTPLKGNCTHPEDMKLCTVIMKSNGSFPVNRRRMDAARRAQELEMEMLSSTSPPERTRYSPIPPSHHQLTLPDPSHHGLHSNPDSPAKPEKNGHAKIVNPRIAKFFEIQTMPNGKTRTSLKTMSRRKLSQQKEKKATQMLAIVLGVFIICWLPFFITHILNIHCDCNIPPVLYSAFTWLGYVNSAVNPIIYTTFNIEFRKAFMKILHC
The target in assay [7] is Sigma non-opioid intracellular receptor 1 (Rattus norvegicus) (UniProt Q9R0C9).
Chain of Sigma non-opioid intracellular receptor 1 (Rattus norvegicus) (Q9R0C9 whole entry): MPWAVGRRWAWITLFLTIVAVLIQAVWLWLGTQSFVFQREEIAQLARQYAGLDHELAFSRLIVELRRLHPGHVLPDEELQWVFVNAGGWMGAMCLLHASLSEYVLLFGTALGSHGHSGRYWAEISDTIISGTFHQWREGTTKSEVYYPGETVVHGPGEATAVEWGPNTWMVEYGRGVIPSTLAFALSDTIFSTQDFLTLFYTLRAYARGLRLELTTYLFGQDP

Chain of D(3) dopamine receptor (Homo sapiens) (P35462 whole entry, looked up): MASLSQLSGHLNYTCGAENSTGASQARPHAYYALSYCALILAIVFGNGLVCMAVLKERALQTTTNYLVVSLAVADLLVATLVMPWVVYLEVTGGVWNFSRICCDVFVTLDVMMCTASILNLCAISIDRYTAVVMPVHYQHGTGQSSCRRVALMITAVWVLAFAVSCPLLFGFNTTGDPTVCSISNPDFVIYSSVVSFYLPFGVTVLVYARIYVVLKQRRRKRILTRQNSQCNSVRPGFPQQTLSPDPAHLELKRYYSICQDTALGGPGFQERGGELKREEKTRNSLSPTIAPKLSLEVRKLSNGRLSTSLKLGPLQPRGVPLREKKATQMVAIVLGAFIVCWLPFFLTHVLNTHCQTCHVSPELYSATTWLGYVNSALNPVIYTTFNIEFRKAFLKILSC

`CN[C@@H]1Cc2ccccc2[C@@H](c2ccccc2)C1`: the Ki 0.5 in assay [1] was greater than 5 µM; in assay [2], greater than 5 µM; in assay [3], greater than 1 µM; in assay [4], 0.12 µM.
For the molecule `CN(C)[C@@H]1Cc2ccccc2[C@@H](c2ccccc2)C1` (stereo in doubt; (+)-2), the Ki 0.5 in assay [1] is greater than 5 µM; in assay [2], greater than 5 µM; in assay [3], 1 µM; in assay [4], 0.0135 µM.
For `CN(C)[C@H]1Cc2ccccc2[C@@](C)(c2ccccc2)C1`, the Ki 0.5 was greater than 2.5 µM in assay [1], greater than 5 µM in assay [2], 1 µM in assay [3] and 0.0025 µM in assay [4].
For `CN(C)[C@@H]1CCc2ccccc2[C@H]1c1ccccc1` the same measures were greater than 5 µM, greater than 5 µM, greater than 1 µM and 0.98 µM.
Take `CN(C)[C@@H]1Cc2cc(Cl)c(O)cc2[C@@H](c2ccccc2)C1`: the Ki 0.5 worked out at 0.42 µM in assay [5]; 0.26 µM in assay [6]; 2 µM in assay [7]; 0.3 µM in assay [3]; 0.0003 µM in assay [4].
For the molecule `CN(CCCCc1ccccc1)[C@@H]1Cc2ccccc2[C@@H](c2ccccc2)C1`, the values for the Ki 0.5 in assay [1], in assay [2] and in assay [4] were 0.44 µM, 0.24 µM and 0.28 µM, respectively.
Regarding `CN(C)[C@@H]1Cc2ccccc2[C@H](c2ccccc2)C1`, the Ki 0.5 in assay [4] was determined as 0.074 µM.
Consider `CN(CCCc1ccccc1)[C@@H]1Cc2ccccc2[C@@H](c2ccccc2)C1`, for which the Ki 0.5 in assay [1] turned out to be 0.38 µM; in assay [2], 0.54 µM; in assay [4] it was 0.3 µM.
Turning to `CN(C)[C@@H]1CCc2ccccc2[C@@H]1c1ccccc1`, the Ki 0.5 in assay [1] was greater than 5 µM; in assay [2], greater than 5 µM; in assay [3] it was greater than 1 µM; in assay [4], 1.3 µM.
Consider `CN(C)[C@H]1CCc2ccccc2[C@H](c2ccccc2)C1`, for which the Ki 0.5 in assay [1] was greater than 5 µM; in assay [2], greater than 5 µM; in assay [3], greater than 1 µM; in assay [4], 0.12 µM.
In the case of `CN(CCc1ccccc1)[C@@H]1Cc2ccccc2[C@@H](c2ccccc2)C1`, the Ki 0.5 in assay [1] was determined as 0.054 µM; in assay [2], 0.37 µM; in assay [4], 0.15 µM.
Regarding `CN(C)[C@@H]1Cc2ccccc2[C@@H](c2ccccc2)C1` (stereo in doubt; 2), the Ki 0.5 in assay [1] was determined as 2.5 µM; in assay [2] it was 5 µM; in assay [3] it was 1 µM; in assay [4] it was 0.0011 µM.
For `CN(C)[C@@H]1Cc2ccccc2[C@@H](c2ccccc2)C1` (stereo in doubt; (-)-2), the Ki 0.5 in assay [1] is greater than 5 µM; in assay [2] it was greater than 5 µM; in assay [3], greater than 1 µM; in assay [4] it was 0.0005 µM.
Turning to `c1ccc(CCCCN[C@@H]2Cc3ccccc3[C@@H](c3ccccc3)C2)cc1`, the Ki 0.5 in assay [1] was determined as 1.53 µM; in assay [2] it was 1.6 µM; in assay [4], 1.05 µM.
On to `CN(C)[C@@H]1CCc2ccccc2[C@@H](c2ccccc2)C1`, for which the Ki 0.5 in assay [1] was greater than 5 µM; in assay [2], 5 µM; in assay [3], 1 µM; in assay [4] it was 0.0218 µM.
`c1ccc(CCCN[C@@H]2Cc3ccccc3[C@@H](c3ccccc3)C2)cc1`: the Ki 0.5 was greater than 5 µM in assay [1], 5 µM in assay [2] and 2.53 µM in assay [4].
Take `CN(C)[C@@H]1Cc2ccccc2[C@@](C)(c2ccccc2)C1`: the Ki 0.5 was greater than 5 µM in assay [1], greater than 5 µM in assay [2], greater than 1 µM in assay [3] and 0.0182 µM in assay [4].
Regarding `C[N+](C)(C)[C@@H]1Cc2ccccc2[C@@H](c2ccccc2)C1`, the Ki 0.5 in assay [1] is greater than 5 µM; in assay [2], greater than 2.5 µM; in assay [3] it was greater than 1 µM; in assay [4], 0.035 µM.
